Active and inactive are the calls of the source. No cut-off for these calls is given here.
Legend:
Mus musculus [1] = test: Potentiation of acetone-induced cold allodynic response in Swiss CD-1 mouse chronic constriction injury model applied topically 20 mins prior to acetone-challenge measured for 7 to 9 mins post acetone-challenge; type: functional, organism-based
Method in brief: (§1)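 Male Swiss CD1 mice (30–35 g) with sciatic nerve chronic constriction injury under xylazine/ketamine i.p. Day 14: 50 µl of compound at 20% w/v in absolute ethanol applied topically to the operated paw (vehicle: ethanol). After 20 min, acetone applied. Brisk paw withdrawals counted in three 2-min windows about 5 min apart, as totals and per phase. n = 6 per group.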

[2] = (§2) Agonist activity at TRPM8 in differentiated rat/mouse F11 cells assessed as increase in intracellular Ca2+ level by Fura-2-AM based fluorescence assay; type: cell-based
Method in brief: (§3)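 In differentiated F11 cells, L-menthol was perfused for 20 s at 1–300 µM in Normal Krebs, pH 7.4, room temperature. Fura-2 340/380 ratio was imaged every 3 s as F/F0. EC50 came from a fit to y = max/(1 + x/EC50)^n. Mean ± SEM of 23–28 determinations over at least 3 sessions.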

F11 [3] = test: as §2; type: cell-based; method in brief: as §3
Mus musculus [4] = test: Potentiation of acetone-induced cold allodynic response in Swiss CD-1 mouse chronic constriction injury model applied topically 20 mins prior to acetone-challenge measured for 14 to 16 mins post acetone-challenge; type: functional, organism-based; method in brief: as §1
F11 [5] = test: Agonist activity at TRPM8 in differentiated rat/mouse F11 cells assessed as increase in intracellular Ca2+ level at 0.01 to 100 uM by Fura-2-AM based fluorescence assay relative to menthol; type: cell-based
Method in brief: (§4)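 Differentiated F11 cells (≥72 h in 2% FBS plus retinoic acid) in Normal Krebs, pH 7.4, room temperature. Compounds perfused over the stated ranges. Fura-2 340/380 nm ratio read every 3 s after background correction. Peak F/F0 normalized to the maximal menthol response for efficacy. For potency, F/F0 was normalized to each compound's own maximum and fitted to y = max/(1 + […])^n.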

Mus musculus [6] = test: Potentiation of acetone-induced cold allodynic response in Swiss CD-1 mouse chronic constriction injury model applied topically 20 mins prior to acetone-challenge measured up to 2 mins post acetone-challenge; type: functional, organism-based; method in brief: as §1
Mus musculus [7] = test: Potentiation of acetone-induced cold allodynic response in Swiss CD-1 mouse chronic constriction injury model applied topically 20 mins prior to acetone-challenge; type: functional, organism-based; method in brief: as §1
F11 [8] = test: Agonist activity at TRPM8 in differentiated rat/mouse F11 cells assessed as increase in intracellular Ca2+ level at 10 to 1000 uM by Fura-2-AM based fluorescence assay relative to menthol; type: cell-based; method in brief: as §4
F11 [9] = test: Agonist activity at TRPM8 in differentiated rat/mouse F11 cells assessed as increase in intracellular Ca2+ level at 0.01 to 30 uM by Fura-2-AM based fluorescence assay relative to menthol; type: cell-based; method in brief: as §4
F11 [10] = test: Agonist activity at TRPM8 in differentiated rat/mouse F11 cells assessed as increase in intracellular Ca2+ level at 1 to 500 uM by Fura-2-AM based fluorescence assay relative to menthol; type: cell-based; method in brief: as §4
F11 [11] = test: Agonist activity at TRPM8 in differentiated rat/mouse F11 cells assessed as increase in intracellular Ca2+ level at 0.001 to 30 uM by Fura-2-AM based fluorescence assay relative to menthol; type: cell-based; method in brief: as §4
F11 [12] = test: Agonist activity at TRPM8 in differentiated rat/mouse F11 cells assessed as increase in intracellular Ca2+ level at 1 to 300 uM measured after 1 to 15 seconds by Fura-2-AM based fluorescence assay; type: cell-based; method in brief: as §3
F11 [13] = test: Agonist activity at TRPM8 in differentiated rat/mouse F11 cells at 100 uM treated in Ca2+-free solution by Fura-2-AM based fluorescence assay; type: cell-based
Method in brief: (§5)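 Fura-2 ratiometric Ca2+ imaging in F11 cells differentiated ≥72 h in medium with 2% FBS and retinoic acid, on poly-L-lysine coverslips, at room temperature in Normal Krebs (mM: NaCl 160, KCl 5.5, CaCl2 1.5, MgSO4 1.2, HEPES 10, glucose 10, pH 7.4). Menthol 100 µM perfused alone, with BCTC co-perfusion, or in Ca2+-free solution plus 1 mM EDTA. Peak F/F0 quantified.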

F11 [14] = test: Agonist activity at TRPM8 in differentiated rat/mouse F11 cells assessed as effect on intracellular Ca2+ level at 100 uM by Fura-2-AM based fluorescence assay in presence of TRPM8 antagonist BCTC; type: cell-based; method in brief: as §5
[15] = (§6) Agonist activity at TRPM8 in differentiated rat/mouse F11 cells assessed as increase in intracellular Ca2+ level measured after 20 seconds by Fura-2-AM based fluorescence assay; type: cell-based; method in brief: as §3
F11 [16] = test: as §6; type: cell-based; method in brief: as §3
F11 [17] = test: Agonist activity at TRPM8 in differentiated rat/mouse F11 cells assessed as increase in intracellular Ca2+ level at 1 to 100 uM by Fura-2-AM based fluorescence assay relative to menthol; type: cell-based; method in brief: as §4
F11 [18] = test: Agonist activity at TRPM8 in differentiated rat/mouse F11 cells assessed as increase in intracellular Ca2+ level at 0.3 to 100 uM by Fura-2-AM based fluorescence assay relative to menthol; type: cell-based; method in brief: as §4
F11 [19] = test: Agonist activity at TRPM8 in differentiated rat/mouse F11 cells assessed as increase in intracellular Ca2+ level at 0.1 to 300 uM by Fura-2-AM based fluorescence assay relative to menthol; type: cell-based; method in brief: as §4

Q: For `CCCCNc1cc(C)on1`, which Activity (Mus musculus [1]) is on record?
A: Its Activity is “inactive”.

Q: And the EC50 [2]?
A: The EC50 was 3.6 µM.

Q: What about the Activity (F11 [3]) of the same compound?
A: Its Activity is “Dose-dependent effect”.

Q: What about the Activity (Mus musculus [4]) of the same compound?
A: The Activity was “inactive”.

Q: And the Efficacy (F11 [5])?
A: Its Efficacy is 89%.

Q: And the Activity (Mus musculus [6])?
A: The Activity was “Active”.

Q: What about the Activity (Mus musculus [7]) of the same compound?
A: Its Activity is “inactive”.

Q: Which Activity (Mus musculus [1]) does the source give for `Cc1cc(NCCC(C)C)no1` here?
A: Its Activity is “inactive”.

Q: And the EC50 [2]?
A: The EC50 was 0.5 µM.

Q: And the Activity (F11 [3])?
A: Its Activity is “Dose-dependent effect”.

Q: And the Activity (Mus musculus [4])?
A: The Activity was “inactive”.

Q: And the Efficacy (F11 [5])?
A: Its Efficacy is 66%.

Q: What about the Activity (Mus musculus [6]) of the same compound?
A: The Activity was “Active”.

Q: And the Activity (Mus musculus [7]; TDE = time-dependent effect)?
A: Its Activity is “tde”.

Q: Which EC50 [2] does the source give for `CCCCNc1cc(C)no1` here?
A: The EC50 was 100 µM.

Q: What about the Activity (F11 [3]) of the same compound?
A: The Activity was “Dose-dependent effect”.

Q: And the Efficacy (F11 [8])?
A: The Efficacy was 32%.

Q: Which Activity (Mus musculus [1]) does the source give for `Cc1cc(NCC(C)C)no1` here?
A: Its Activity is “inactive”.

Q: What about the EC50 [2] of the same compound?
A: The EC50 was 0.16 µM.

Q: And the Activity (F11 [3])?
A: Its Activity is “Dose-dependent effect”.

Q: And the Activity (Mus musculus [4])?
A: Its Activity is “inactive”.

Q: And the Activity (Mus musculus [6])?
A: Its Activity is “Active”.

Q: And the Efficacy (F11 [9])?
A: Its Efficacy is 58%.

Q: And the Activity (Mus musculus [7]; TDE = time-dependent effect)?
A: The Activity was “tde”.

Q: With `Cc1cc(NCC(C)C)on1` as the compound, how does the EC50 [2] read?
A: Its EC50 is 48.4 µM.

Q: What about the Activity (F11 [3]) of the same compound?
A: Its Activity is “Dose-dependent effect”.

Q: And the Efficacy (F11 [10])?
A: The Efficacy was 36%.

Q: For `Cc1cc(NCc2ccccc2)no1`, which Activity (Mus musculus [1]) is on record?
A: The Activity was “inactive”.

Q: What about the EC50 [2] of the same compound?
A: Its EC50 is 400 µM.

Q: And the Activity (F11 [3])?
A: Its Activity is “Dose-dependent effect”.

Q: And the Efficacy (F11 [8])?
A: The Efficacy was 82%.

Q: And the Activity (Mus musculus [4])?
A: Its Activity is “inactive”.

Q: And the Activity (Mus musculus [6])?
A: Its Activity is “inactive”.

Q: And the Activity (Mus musculus [7])?
A: The Activity was “inactive”.

Q: For `Cc1cc(NC(C)C)no1`, which Activity (Mus musculus [1]) is on record?
A: The Activity was “inactive”.

Q: What about the Efficacy (F11 [11]) of the same compound?
A: Its Efficacy is 53%.

Q: And the EC50 [2]?
A: Its EC50 is 0.1 µM.

Q: And the Activity (F11 [3])?
A: Its Activity is “Dose-dependent effect”.

Q: What about the Activity (Mus musculus [4]) of the same compound?
A: The Activity was “inactive”.

Q: What about the Activity (Mus musculus [6]) of the same compound?
A: Its Activity is “Active”.

Q: What about the Activity (Mus musculus [7]; TDE = time-dependent effect) of the same compound?
A: The Activity was “tde”.

Q: What does the source list for `CC(C)[C@@H]1CC[C@@H](C)C[C@H]1O` [LEVOMENTHOL]?
A: Activity (Mus musculus [1]): Active; Activity (F11 [12]): Active; Activity (Mus musculus [4]): inactive; Activity (F11 [13]): inactive; Activity (Mus musculus [6]): inactive; Activity (F11 [14]): inactive; EC50 [15]: 23.4 µM; Activity (F11 [16]): Dose-dependent effect

Q: For `CC(C)CNc1ccon1`, which EC50 [2] is on record?
A: Its EC50 is 13.2 µM.

Q: And the Activity (F11 [3])?
A: Its Activity is “Dose-dependent effect”.

Q: And the Efficacy (F11 [17])?
A: The Efficacy was 72%.

Q: Which results are given for `Cc1cc(NCC2CCCCC2)no1`?
A: EC50 [2]: 13.9 µM; Activity (F11 [3]): Dose-dependent effect; Efficacy (F11 [18]): 64%

Q: Which EC50 [2] does the source give for `Cc1cc(NCc2ccccc2[N+](=O)[O-])no1` here?
A: The EC50 was 12 µM.

Q: And the Activity (F11 [3])?
A: Its Activity is “Dose-dependent effect”.

Q: What about the Efficacy (F11 [19]) of the same compound?
A: The Efficacy was 66%.

Q: For `Cc1cc(NCc2ccc([N+](=O)[O-])cc2)no1`, which EC50 [2] is on record?
A: The EC50 was 18.9 µM.

Q: And the Activity (F11 [3])?
A: The Activity was “Dose-dependent effect”.

Q: What about the Efficacy (F11 [19]) of the same compound?
A: Its Efficacy is 74%.

Q: Which results are given for `CCCCNc1ccon1`?
A: EC50 [2]: 17.3 µM; Activity (F11 [3]): Dose-dependent effect; Efficacy (F11 [17]): 69%
